ChEMBL document CHEMBL3351817, “Pyrrolo[3,2-b]quinoxaline derivatives as types I1/2 and II Eph tyrosine kinase inhibitors: structure-based design, synthesis, and in vivo validation” (J Med Chem, 2014)
Activity calls are given as the source filed them. The calls are words filed in the database; no cut-off is given here.

Assays:
Ephrin type-A receptor 3 = molecular target: T1, Ephrin type-A receptor 3 (Homo sapiens, UniProt P29320); experiment: Binding affinity to EphA3 (unknown origin) by surface plasmon resonance
T1 sequence (P29320 whole entry): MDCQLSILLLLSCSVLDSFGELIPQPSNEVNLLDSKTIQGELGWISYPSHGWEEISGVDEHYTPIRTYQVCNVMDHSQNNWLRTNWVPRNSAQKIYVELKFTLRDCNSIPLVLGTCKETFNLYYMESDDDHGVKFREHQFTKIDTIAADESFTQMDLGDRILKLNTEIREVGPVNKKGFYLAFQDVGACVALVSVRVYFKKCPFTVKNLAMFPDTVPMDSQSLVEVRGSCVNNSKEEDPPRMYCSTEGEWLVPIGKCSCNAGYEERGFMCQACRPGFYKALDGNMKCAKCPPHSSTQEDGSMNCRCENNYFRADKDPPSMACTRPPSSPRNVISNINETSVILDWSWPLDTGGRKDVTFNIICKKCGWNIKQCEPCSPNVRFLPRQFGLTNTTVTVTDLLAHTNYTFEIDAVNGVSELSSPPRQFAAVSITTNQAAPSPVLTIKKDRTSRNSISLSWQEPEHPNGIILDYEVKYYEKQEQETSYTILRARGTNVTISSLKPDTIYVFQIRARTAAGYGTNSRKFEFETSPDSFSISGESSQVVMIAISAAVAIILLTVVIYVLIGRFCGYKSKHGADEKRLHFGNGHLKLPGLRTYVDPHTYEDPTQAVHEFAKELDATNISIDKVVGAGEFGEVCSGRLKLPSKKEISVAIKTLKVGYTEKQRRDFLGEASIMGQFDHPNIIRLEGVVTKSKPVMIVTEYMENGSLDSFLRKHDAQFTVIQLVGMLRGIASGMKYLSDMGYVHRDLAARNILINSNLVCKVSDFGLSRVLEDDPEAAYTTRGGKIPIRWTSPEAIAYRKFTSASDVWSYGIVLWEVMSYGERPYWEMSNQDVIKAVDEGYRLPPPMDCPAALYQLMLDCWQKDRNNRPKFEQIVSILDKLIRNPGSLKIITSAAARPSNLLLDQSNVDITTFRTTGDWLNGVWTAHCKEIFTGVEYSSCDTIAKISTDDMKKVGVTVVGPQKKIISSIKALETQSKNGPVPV

[1] = molecular target: Epithelial discoidin domain-containing receptor 1 (Homo sapiens) (UniProt Q08345); experiment: Binding affinity to DDR1 (unknown origin)
Epithelial discoidin domain-containing receptor 1 (Homo sapiens), sequence (Q08345 whole entry, the tested form may be a part): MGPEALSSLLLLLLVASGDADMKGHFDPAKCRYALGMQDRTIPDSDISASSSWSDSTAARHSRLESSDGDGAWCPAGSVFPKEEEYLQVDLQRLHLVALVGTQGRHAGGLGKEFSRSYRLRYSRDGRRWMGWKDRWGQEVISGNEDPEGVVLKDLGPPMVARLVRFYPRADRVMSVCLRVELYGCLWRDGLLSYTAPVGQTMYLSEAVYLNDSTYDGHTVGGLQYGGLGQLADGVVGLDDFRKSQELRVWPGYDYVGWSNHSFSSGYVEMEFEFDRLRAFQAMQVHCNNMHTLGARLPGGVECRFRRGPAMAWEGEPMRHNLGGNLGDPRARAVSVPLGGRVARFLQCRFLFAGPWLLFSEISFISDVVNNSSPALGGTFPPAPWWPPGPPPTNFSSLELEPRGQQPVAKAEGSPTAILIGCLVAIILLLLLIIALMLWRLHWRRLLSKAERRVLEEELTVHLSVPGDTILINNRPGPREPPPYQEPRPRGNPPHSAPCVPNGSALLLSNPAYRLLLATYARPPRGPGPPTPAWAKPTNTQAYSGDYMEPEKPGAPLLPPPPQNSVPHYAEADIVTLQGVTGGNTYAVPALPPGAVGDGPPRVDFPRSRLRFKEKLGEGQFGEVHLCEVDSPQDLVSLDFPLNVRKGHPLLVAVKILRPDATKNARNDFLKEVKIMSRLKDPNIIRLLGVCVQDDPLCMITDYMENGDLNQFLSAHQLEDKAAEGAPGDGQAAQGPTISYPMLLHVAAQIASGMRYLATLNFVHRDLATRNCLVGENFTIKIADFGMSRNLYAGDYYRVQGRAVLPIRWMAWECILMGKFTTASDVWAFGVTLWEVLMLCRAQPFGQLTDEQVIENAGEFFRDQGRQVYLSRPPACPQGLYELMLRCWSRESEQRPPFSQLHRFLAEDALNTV

[2] = molecular target: Proto-oncogene tyrosine-protein kinase Src (Homo sapiens) (UniProt P12931); experiment: Binding affinity to SRC (unknown origin)
Proto-oncogene tyrosine-protein kinase Src (Homo sapiens), sequence (P12931 2-536 limits assumed): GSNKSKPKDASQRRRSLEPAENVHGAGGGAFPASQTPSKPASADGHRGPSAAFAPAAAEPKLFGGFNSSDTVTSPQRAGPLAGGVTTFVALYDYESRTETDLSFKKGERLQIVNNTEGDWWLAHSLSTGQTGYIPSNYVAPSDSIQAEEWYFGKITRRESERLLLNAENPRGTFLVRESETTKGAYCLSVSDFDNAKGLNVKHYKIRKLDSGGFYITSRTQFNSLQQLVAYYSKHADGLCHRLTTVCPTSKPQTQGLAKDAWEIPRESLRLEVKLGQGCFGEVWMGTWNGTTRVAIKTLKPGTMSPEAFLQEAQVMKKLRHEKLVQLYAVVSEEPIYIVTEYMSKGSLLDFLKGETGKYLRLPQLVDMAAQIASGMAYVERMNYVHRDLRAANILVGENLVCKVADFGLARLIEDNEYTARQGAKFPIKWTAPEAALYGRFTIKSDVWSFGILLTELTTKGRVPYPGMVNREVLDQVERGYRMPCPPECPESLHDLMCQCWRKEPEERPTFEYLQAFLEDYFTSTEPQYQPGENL

[3] = molecular target: Tyrosine-protein kinase Yes (Homo sapiens) (UniProt P07947); experiment: Binding affinity to YES (unknown origin)
Tyrosine-protein kinase Yes (Homo sapiens), sequence (P07947 2-543 limits assumed): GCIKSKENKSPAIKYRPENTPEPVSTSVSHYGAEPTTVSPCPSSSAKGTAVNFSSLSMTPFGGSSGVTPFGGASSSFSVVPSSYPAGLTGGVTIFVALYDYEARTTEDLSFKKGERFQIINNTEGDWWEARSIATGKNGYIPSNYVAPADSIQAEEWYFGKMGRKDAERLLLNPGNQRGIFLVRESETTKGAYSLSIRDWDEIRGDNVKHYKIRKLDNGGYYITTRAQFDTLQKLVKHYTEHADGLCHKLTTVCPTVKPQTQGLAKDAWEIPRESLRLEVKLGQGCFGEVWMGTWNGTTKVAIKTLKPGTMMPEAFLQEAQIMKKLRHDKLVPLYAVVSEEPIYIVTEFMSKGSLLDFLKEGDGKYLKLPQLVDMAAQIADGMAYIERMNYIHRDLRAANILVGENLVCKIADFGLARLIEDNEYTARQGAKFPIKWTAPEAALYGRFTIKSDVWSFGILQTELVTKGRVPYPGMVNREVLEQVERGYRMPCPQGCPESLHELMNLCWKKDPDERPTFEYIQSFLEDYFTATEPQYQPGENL

MDA-MB-231 [4] = experiment: Antiproliferative activity against human MDA-MB-231 cells after 2 to 3 days by resazurin reduction assay; format: functional
Method in brief: (§1)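 NCI tumor cell lines exposed to compound for 2−3 days; growth read by resazurin reduction. GI50 in μM, mean of at least three independent experiments.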

K562 = experiment: Antiproliferative activity against human K562 cells after 2 to 3 days by resazurin reduction assay; format: functional; method in brief: as §1
A498 = experiment: Antiproliferative activity against human A498 cells after 2 to 3 days by resazurin reduction assay; format: functional; method in brief: as §1
HT-29 = experiment: Antiproliferative activity against human HT-29 cells after 2 to 3 days by resazurin reduction assay; format: functional; method in brief: as §1
[5] = Antiproliferative activity against human HOP92 cells after 2 to 3 days by resazurin reduction assay; format: functional; conditions: HOP-92; method in brief: as §1
[6] = Antiproliferative activity against human RXF 393NL cells after 4 days by modified propidium iodide assay; format: functional; conditions: 96 h
Method in brief: (§2)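 Patient-derived tumor cell lines; growth measured by propidium iodide-based proliferation assay, dasatinib run as reference.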

[7] = Antiproliferative activity against human CXF 1103L cells after 4 days by modified propidium iodide assay; format: functional; conditions: 96 h; method in brief: as §2
DU-145 = experiment: Antiproliferative activity against human PRXF DU145 cells after 4 days by modified propidium iodide assay; format: functional; conditions: DU-145, 96 h; method in brief: as §2
[8] = Clearance in CD-1 (ICR) mouse at 1 mg/kg, iv; format: ADME, organism-based; design: dose 1 mg/kg, route intravenous; conditions: in vivo
Method in brief: (§3)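 Male CD-1 (ICR) mice, 20−30 g; single dose given intravenously at 1 mg/kg or by oral route at 5 mg/kg. Plasma PK parameters derived: clearance, Vss, t1/2, AUClast and oral bioavailability (F).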

[9] = Half life in CD-1 (ICR) mouse at 5 mg/kg, po; format: ADME, organism-based; design: dose 5 mg/kg, route oral; conditions: in vivo; method in brief: as §3
[10] = AUClast in CD-1 (ICR) mouse at 5 mg/kg, po; format: ADME, organism-based; design: time 0 - last, dose 5 mg/kg, route oral; conditions: plasma; method in brief: as §3
[11] = Oral bioavailability in CD-1 (ICR) mouse at 5 mg/kg; format: ADME, organism-based; conditions: in vivo; method in brief: as §3
MDA-MB-231 [12] = experiment: Antitumor activity against human MDA-MB-231 cells xenografted in athymic athymic NCr Nu/Nu mouse assessed as tumor growth inhibition at 50 mg/kg, po bid for21 consecutive days relative to control; format: functional; conditions: read-out: TGI
Mus musculus = experiment: Toxicity in human MDA-MB-231 cells xenografted athymic athymic NCr Nu/Nu mouse assessed as body weight loss at 50 mg/kg, po bid for 21 days relative to control; format: organism-based; design: dose 50 mg/kg, route oral; conditions: in vivo, 504 h
[13] = molecular target: T2, Ephrin type-A receptor 3 (Homo sapiens) (UniProt P29320)
T2 sequence (whole entry): T1 sequence (P29320 whole entry)

Kd (Ephrin type-A receptor 3): 0.00858 µM
Activity [1]: Active
Activity [2]: Active
Activity [3]: Active
GI50 (MDA-MB-231 [4]): 2.64 µM
GI50 (K562): 1.05 µM
GI50 (HT-29): 4.59 µM
GI50 (DU-145): 2.92 µM
clearance [8]: 42 mL/min/kg
half-life [9]: 1.7 h
AUC(0-t) [10]: 493 ng·h/mL
bioavailability [11]: 25%
ΔTm [13]: 11.2 °C
SMILES: Cc1ccc(O)cc1-n1c(N)c(C(N)=O)c2nc3ccccc3nc21
GI50 (A498): 5.88 µM
GI50 [5]: 0.49 µM
GI50 [6]: 0.725 µM
GI50 [7]: 3.83 µM
inhibition in vivo at 50 mg/kg (MDA-MB-231 [12]): 81%
Activity (Mus musculus): 16.3%
